This passage reports Proliferative response results from ChEMBL document CHEMBL1125686, “(Benzoylphenyl)piperidines: a new class of immunomodulators” (1991).

The structures appear in SMILES notation.

What all share (format): functional
The test system of test [1] is Mus musculus. Description: Proliferation induced by the mitogen alone-Concanavalin A (control blastogenesis), in mice cells dosed at 5 ug/mL. Also on record: unit not given here. The procedure, abridged:
(§1)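 Splenocytes from female DBA/2 mice, 6–9 weeks old; red cells lysed with cold 0.17 M NH₄Cl. Cells plated at 5 × 10⁶ cells/mL in RPMI 1640 with 5% FCS, with compound (5–80 μg/mL range) and Con A, PWM or PHA at a batch-optimized concentration. Cultured 72 h at 37 °C, 5% CO₂, with [³H]thymidine for the final 24 h, read by scintillation. Triplicate wells; mean ± SD of three cultures.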

For test [2], the species on record is Mus musculus. Description: Proliferation induced by the mitogen alone-PWM (control blastogenesis), in Mice cells at a dose of 40 ug/mL. Also noted: unit not given here. The procedure, abridged:
(§2)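 Splenocytes from female DBA/2 mice aged 6–9 weeks, red cells lysed with cold 0.17 M NH4Cl, cultured at 5 × 10⁶ cells/mL in RPMI 1640 with 5% FCS. Pokeweed mitogen added at a batch-adjusted optimal level, 72 h at 37 °C, 5% CO2. [³H]thymidine pulse for the final 24 h, then scintillation counting. Triplicates; mean ± SD of three cultures.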

The test system of test [3] is Mus musculus. Description: Maximal proliferation induced in the presence of the mitogen-Concanavalin A (stimulated blastogenesis) in mice cells dosed at 5 ug/mL. Also on record: unit not given here. The procedure, abridged: as §1
For test [4], the species on record is Mus musculus. Description: Maximal proliferation induced in the presence of the mitogen-PWM ( stimulated blastogenesis) in Mice cells at a dose of 40 ug/mL. Also noted: unit not given here. The gist of the method: as §1
For test [5], the species on record is Mus musculus. Description: Proliferation induced by the mitogen alone-PHA (control blastogenesis), in Mice cells at a dose of 7.5 ug/mL. The gist of the method: as §1
For test [6], the species on record is Mus musculus. Description: Maximal proliferation induced by the test compound in the presence of the mitogen-PHA ( stimulated blastogenesis) in Mice cells at a dose of 7.5 ug/mL. The gist of the method: as §1
Test [7] is filed under the species Mus musculus. Description: Maximal proliferation induced in the presence of the mitogen-PHA ( stimulated blastogenesis) in Mice cells at a dose of 5 ug/mL. Also noted: unit not given here. The procedure, abridged: as §1
Test [8] is filed under the species Mus musculus. Description: Proliferation induced by the mitogen alone-PHA (control blastogenesis), in Mice cells at a dose of 5 ug/mL. Also noted: unit not given here. The gist of the method: as §1
Test [9] is filed under the species Mus musculus. Description: Proliferation induced by the mitogen alone-PWM (control blastogenesis), in Mice cells at a dose of 20 ug/mL. The gist of the method:
as §1

The species named for test [10] is Mus musculus. Description: Maximal proliferation induced by the test compound in the presence of the mitogen-PWM ( stimulated blastogenesis) in Mice cells at a dose of 20 ug/mL. The procedure, abridged: as §1
The species entered for test [11] is Mus musculus. Description: Proliferation induced by the mitogen alone-PWM (control blastogenesis), in Mice cells at a dose of 10 ug/mL. Also noted: unit not given here. The procedure, abridged:
as §1

The species named for test [12] is Mus musculus. Description: Maximal proliferation induced in the presence of the mitogen-PWM ( stimulated blastogenesis) in Mice cells at a dose of 10 ug/mL. Also noted: unit not given here. The procedure, abridged:
as §1

For test [13], the species on record is Mus musculus. Description: Maximal proliferation induced in the presence of the mitogen-PWM ( stimulated blastogenesis) in Mice cells at a dose of 80 ug/mL. Also noted: unit not given here. The procedure, abridged: as §1
Test [14] is filed under the species Mus musculus. Description: Proliferation induced by the mitogen alone-PWM (control blastogenesis), in Mice cells at a dose of 80 ug/mL. Also noted: unit not given here. The procedure, abridged:
as §2

Take `CC1CCN(c2ccc(N)cc2C(=O)c2ccccc2)CC1`: the Proliferative response in test [1] is listed as 188.1; in test [2], 48.9; in test [3] it was 167; in test [4], 55.7.

Consider `CC1CCN(c2ccccc2C(=O)c2ccc(Cl)cc2)CC1`, for which the Proliferative response in [1] came out at 92.7; in test [5], 17.4; in test [3], 62.7; in test [6], 15.5.

For `Cc1ccc(C(=O)c2cc(N)ccc2N2CCC(C)CC2)cc1`, the Proliferative response in [1] came to 179.7; in test [2], 53.8; in test [3], 283.2; in test [4], 48.9.

Turning to `CC1CCN(c2ccc(Cl)cc2C(=O)c2ccc(Cl)cc2)CC1`, the Proliferative response in test [1] is 55.6; in test [5], 14.6; in test [3], 68.7; in test [6], 8.2.

As to `CC1CCN(c2ccc([N+](=O)[O-])cc2C(=O)c2ccc(Cl)cc2)CC1`, the Proliferative response is given as 160.9 in test [1], 59.9 in test [2], 93.7 in [3] and 42.7 in [4].

As to `CC1CCN(c2ccc(N)cc2C(=O)c2ccc(Br)cc2)CC1`, the Proliferative response in test [1] was 118.7; in [2], 40.5; in test [7], 11.1; in test [8], 7; in [3], 123.4; in test [4] it was 56.4.

Turning to `Cc1cc(C(=O)c2cc(N)ccc2N2CCC(C)CC2)cc(C)c1C`, the Proliferative response in [9] is recorded as 84.5; in test [1] it was 152.6; in test [3], 206; in [10] it was 77.1.

`CCC1CCN(c2ccc(N)cc2C(=O)c2ccc(Cl)cc2)CC1`: the Proliferative response in test [1] was 319.5; in [7] it was 37.4; in [8] it was 30.4; in test [11], 88.7; in test [3] it was 348; in test [12] it was 114.6.

Turning to `CC1CCN(c2ccc(N)cc2C(=O)c2ccc(Cl)c(Cl)c2)CC1`, the Proliferative response in test [1] was determined as 136.6; in test [3] it was 151.5; in [13] it was 64.4; in test [14], 48.4.
